Assay results: ChEMBL document CHEMBL4311937, “Repositioning Salirasib as a new antimalarial agent” (Medchemcomm, 2019)
Calls of active or inactive are those of the source. The calls are words filed in the database; no cut-off is given here.

Key:
[1] = system: Plasmodium falciparum; assay: Antimalarial activity against synchronized ring stage Plasmodium falciparum 3D7 transfected with nano-luciferase assessed as parasite growth inhibition after 72 hrs by Nano-Glo luciferase assay; format: functional, organism-based; details: 3D7, 72 h
Method in brief: (§1)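 Assays started at 1% ring stage and 2% hematocrit, with serial RPMI dilutions from 20 mM ethanol stocks. Cultures were lysed with an equal volume of 0.02% saponin buffer containing Nano-Glo substrate, and luminescence was read for 30 s. IC50 was fitted by variable-slope nonlinear regression; 3 experiments ×3 technical replicates.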

[2] = system: Plasmodium falciparum; assay: Antimalarial activity against synchronized ring stage Plasmodium falciparum 3D7 transfected with nano-luciferase assessed as parasite growth inhibition at 200 uM after 72 hrs by Nano-Glo luciferase assay; format: functional, organism-based
[3] = system: Vero; assay: Cytotoxicity against African green monkey Vero cells after 72 hrs by MTT assay; format: cell-based; details: Chlorocebus sabaeus
Method in brief: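 Vero cells in DMEM with 10% FBS and penicillin/streptomycin, 37 °C, 5% CO₂, seeded at 3000 cells/well. Compounds came from 27 or 25 mM DMSO stocks diluted in medium, with matching DMSO controls. After 72 h, cells got 0.5 mg/mL MTT for 4 h at 37 °C; formazan was dissolved in DMSO and absorbance read at 562 nm.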

[4] = system: Plasmodium falciparum; assay: Antimalarial activity against synchronized ring stage Plasmodium falciparum 3D7 assessed as parasite growth inhibition measured after 24 to 96 hrs; format: functional, organism-based; details: in the assay text read “24 to 72 hrs” for “24 to 96 hrs”
Method in brief: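 Sorbitol-synchronized 3D7 rings grown in RPMI-1640 with 0.5% Albumax I under 5% CO₂/5% O₂/90% N₂. Started at 1% ring stage, 2% hematocrit, with serial dilutions in RPMI from 20 mM ethanol stocks, plus ethanol solvent controls. Followed up to 72 h. Growth was read by SYBR Green I lysis-buffer staining (485/520 nm) and confirmed by Giemsa smears. IC50 came from variable-slope nonlinear regression; 3 experiments ×3 technical replicates.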

[5] = Selectivity index, ratio of IC50 for African green monkey Vero cells to IC50 for synchronized ring stage Plasmodium falciparum 3D7 transfected with nano-luciferase; format: toxicity; details: read-out: Ratio IC50
[6] = system: Plasmodium falciparum; assay: Antimalarial activity against synchronized ring stage Plasmodium falciparum 3D7 transfected with nano-luciferase assessed as parasite growth inhibition after 48 hrs by Nano-Glo luciferase assay; format: functional, organism-based; details: 3D7, 48 h
Method in brief: as §1, with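 “nLuc-exporting transfected 3D7 rings were sorbitol-synchronized and cultured in RPMI-1640/0.5% Albumax I under 5% CO₂/5% O₂/90% N₂. Assays” for “Assays”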

[7] = system: Erythrocyte; assay: Hemolytic activity in erythrocytes (unknown origin) at 100 uM; format: ADME, cell-based
[8] = system: Erythrocyte; assay: Hemolytic activity in erythrocytes (unknown origin) at 200 uM; format: ADME, cell-based

CC(C)=CCC/C(C)=C/Cn1cc(CSc2ccccc2C(=O)O)nn1
IC50 [1]: > 200 µM | Activity [2]: Active

CC(C)=CCC/C(C)=C/CC/C(C)=C/CSc1ccccc1C(=O)O [SALIRASIB]
IC50 [3]: 210 µM | IC50 [4]: 14 µM | IC50 [1]: 20.3 µM | selectivity ratio [5]: 10.3 | Activity [2]: Active

O=C(O)c1ccccc1SCc1cn(Cc2ccccc2)nn1
IC50 [1]: > 200 µM | Activity [2]: Active

CCCCCCCCCCCCCn1cc(CSc2ccccc2C(=O)O)nn1
IC50 [3]: 59 µM | IC50 [1]: 19.8 µM | selectivity ratio [5]: 2.99 | Activity [2]: Active

C/C(=C\CSc1ccccc1C(=O)O)CCCC(C)CCCC(C)CCCC(C)C (centres undefined)
IC50 [3]: 52 µM | IC50 [1]: 13.4 µM | selectivity ratio [5]: 3.87 | Activity [2]: Active

O=C(O)c1ccccc1SC/C=C/c1ccccc1
IC50 [1]: > 200 µM | Activity [2]: Active

O=C(O)c1ccccc1SCc1cn(CCCc2ccccc2)nn1
IC50 [1]: > 200 µM | Activity [2]: Active

CCCCCCCCCCSc1ccccc1C(=O)O
IC50 [1]: > 200 µM | Activity [2]: Active

C#CCSc1ccccc1C(=O)O
IC50 [1]: > 200 µM | Activity [2]: Active

O=C(O)c1ccccc1SCc1cn(C/C=C/c2ccccc2)nn1
IC50 [3]: > 200 µM | IC50 [1]: 65.3 µM | selectivity ratio [5]: > 3.06 | Activity [2]: Active

O=C(O)c1ccccc1SC1CCCCC1
IC50 [1]: > 200 µM | Activity [2]: Active

O=C(O)c1ccccc1SCc1cn(CCc2ccccc2)nn1
IC50 [1]: > 200 µM | Activity [2]: Active

CCOC(=O)Cn1cc(CSc2ccccc2C(=O)O)nn1
IC50 [1]: > 200 µM | Activity [2]: Active

CCCCCCCCn1cc(CSc2ccccc2C(=O)O)nn1
IC50 [1]: > 200 µM | Activity [2]: Active

O=C(O)c1ccccc1SCc1cn(Cc2ccc3ccccc3c2)nn1
IC50 [3]: 143 µM | IC50 [1]: 20.5 µM | selectivity ratio [5]: 6.95 | Activity [2]: Active

C[C@H]1[C@H](OC(=O)CCC(=O)O)O[C@@H]2O[C@@]3(C)CC[C@H]4[C@H](C)CC[C@@H]1[C@@]24OO3 [ARTESUNATE]
IC50 [6]: 0.00164 to 0.00174 µM

CCOC(=O)CCn1cc(CSc2ccccc2C(=O)O)nn1
IC50 [1]: > 200 µM | Activity [2]: Active

C/C(=C\Cn1cc(CSc2ccccc2C(=O)O)nn1)CCCC(C)CCCC(C)CCCC(C)C (centres undefined)
IC50 [3]: 34 µM | IC50 [1]: 9.75 µM | selectivity ratio [5]: 3.67 | Activity [2]: Active | Activity [7]: Non-Toxic | Activity [8]: Toxic

CC(C)=CCn1cc(CSc2ccccc2C(=O)O)nn1
IC50 [1]: > 200 µM | Activity [2]: Active

CCCCCCCCCCCCCCCCn1cc(CSc2ccccc2C(=O)O)nn1
IC50 [3]: 27 µM | IC50 [1]: 14.4 µM | selectivity ratio [5]: 1.86 | Activity [2]: Active | Activity [7]: Non-Toxic | Activity [8]: Toxic

CC(C)=CCC/C(C)=C/CSc1ccccc1C(=O)O
IC50 [1]: > 200 µM | Activity [2]: Active

CCCCCCCCSc1ccccc1C(=O)O
IC50 [1]: > 200 µM | Activity [2]: Active

CC(C)=CCSc1ccccc1C(=O)O
IC50 [1]: > 200 µM | Activity [2]: Active

O=C(O)c1ccccc1SCc1cn(C2CCCCC2)nn1
IC50 [1]: > 200 µM | Activity [2]: Active

CCCCCCCCCCn1cc(CSc2ccccc2C(=O)O)nn1
IC50 [1]: > 200 µM | Activity [2]: Active

CC(C)=CCC/C(C)=C/CC/C(C)=C/Cn1cc(CSc2ccccc2C(=O)O)nn1
IC50 [3]: > 200 µM | IC50 [1]: 26 µM | selectivity ratio [5]: > 7.7 | Activity [2]: Active

CCOC(=O)CCSc1ccccc1C(=O)O
IC50 [1]: > 200 µM | Activity [2]: Active
